From ChEMBL document CHEMBL1142947, “Gallium(III) and iron(III) complexes of alpha-N-heterocyclic thiosemicarbazones: synthesis, characterization, cytotoxicity, and interaction with ribonucleotide reductase” (J Med Chem, 2007)

Assays:
[1] = target: T1, Ribonucleoside-diphosphate reductase subunit M2 (Mus musculus) (UniProt P11157); test: Effect on mouse ribonucleotide reductase R2 protein measured by tyrosyl radical concentration in anaerobic condition at 3 mM, 298 K after 15 mins
T1 sequence (whole entry): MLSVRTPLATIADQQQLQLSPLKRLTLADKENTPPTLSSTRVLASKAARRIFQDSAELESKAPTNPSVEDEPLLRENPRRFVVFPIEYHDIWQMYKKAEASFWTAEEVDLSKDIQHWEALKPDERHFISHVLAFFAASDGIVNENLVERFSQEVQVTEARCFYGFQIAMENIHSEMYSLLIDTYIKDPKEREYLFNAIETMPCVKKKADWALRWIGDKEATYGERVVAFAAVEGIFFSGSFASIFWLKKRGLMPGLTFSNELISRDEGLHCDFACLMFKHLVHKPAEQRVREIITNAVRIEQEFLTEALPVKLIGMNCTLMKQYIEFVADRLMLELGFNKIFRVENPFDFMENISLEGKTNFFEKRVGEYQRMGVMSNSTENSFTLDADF
Method in brief: (§1)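 Run in an anaerobic tent with argon-bubbled, vacuum-degassed buffer (50 mM Tris/HCl pH 7.6, 100 mM KCl) and solutions. Protein degassed and diluted to a final 30 µM R2 monomer with 30 µM compound (from 3 mM stocks), 1% DMSO and 1 mM DTT freshly prepared. Incubated at 298 K for 1, 15 and 1005 min total; tyrosyl radical measured by EPR at 77 K.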

[2] = Cytotoxicity against human SKBR3 cells after 96 hrs by MTT assay; assay type: cell-based; conditions: SK-BR-3, 96 h
Method in brief: (§2)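 Adherent cells grown in MEM with 10% heat-inactivated FBS, 1 mM sodium pyruvate, 4 mM L-glutamine and nonessential amino acids at 37 °C, 5% CO2. Seeded at 4 × 10^3 cells/well and preincubated 24 h. Exposed 96 h to DMSO stocks serially diluted in medium (DMSO ≤0.5%). MTT added for 4 h, formazan dissolved in DMSO, read at 550 nm (ref 690 nm). IC50 interpolated from T/C curves; ≥3 independent experiments, six cultures per concentration.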

[3] = target: T1, Ribonucleoside-diphosphate reductase subunit M2 (Mus musculus); test: Effect on mouse ribonucleotide reductase R2 protein measured by tyrosyl radical concentration in aerobic condition at 3 mM, 298 K after 1005 mins
Method in brief: (§3)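 Reconstituted purified mouse R2 diluted to 30 µM monomer in 50 mM Tris/HCl pH 7.6, 100 mM KCl. Compound added from 3 mM stock (DMSO, or water for nitrates) to a final 30–33 µM (1:1 with monomer), about 1% DMSO, plus 1 mM DTT, under air at 298 K. Samples frozen in liquid nitrogen after each incubation; tyrosyl radical quantified by X-band EPR at 40 K.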

41M = test: Cytotoxicity against human 41M cells after 96 hrs by MTT assay; assay type: cell-based; method in brief: as §2
[4] = target: T1, Ribonucleoside-diphosphate reductase subunit M2 (Mus musculus); test: Effect on mouse ribonucleotide reductase R2 protein measured by tyrosyl radical concentration in anaerobic condition at 3 mM, 298 K after 1005 mins; method in brief: as §1
[5] = target: T1, Ribonucleoside-diphosphate reductase subunit M2 (Mus musculus); test: Effect on mouse ribonucleotide reductase R2 protein measured by tyrosyl radical concentration in anaerobic condition at 3 mM, 298 K after 1 min; method in brief: as §1
[6] = target: T1, Ribonucleoside-diphosphate reductase subunit M2 (Mus musculus); test: Effect on mouse ribonucleotide reductase R2 protein measured by tyrosyl radical concentration in aerobic condition at 3 mM, 298 K after 1 min; method in brief: as §3
[7] = target: T1, Ribonucleoside-diphosphate reductase subunit M2 (Mus musculus); test: Effect on mouse ribonucleotide reductase R2 protein measured by tyrosyl radical concentration in aerobic condition at 30-33 µM, 298 K after 15 mins

Activity [1]	Activity [3]	Activity [4]	Activity [5]	Activity [6]	Activity [7]	SMILES	IC50 [2]	IC50 (41M)
0 µM	0.5 µM	0 µM	8.5 µM	17.2 µM	7 µM	C/C(=N\NC(=S)N(C)C)c1ccccn1	2.7 nM	0.22 nM
						C/C(=N\NC(=S)N1CCCC1)c1cnccn1	5 nM	1.1 nM
						C/C(=N\NC(=S)N(C)C)c1cnccn1	1.4 nM	0.073 nM
						C/C(=N\NC(=S)N1CCCC1)c1ccccn1	3.1 nM	0.36 nM
						C/C(=N\NC(=S)N1CCCCC1)c1cnccn1	2.2 nM	0.41 nM
